Hits are enriched below; roughly 1.9% of the tested compounds scored in any of these assays.
NPY-Y2 PAM-ag – potentiators or agonists of human neuropeptide Y receptor Y2; 220,000 compounds, 0.45% hits; cells expressing NPY-Y2, potentiator/agonist read-out; AID 1359; P49146; activation, % at 3.6 µM; in the data active = activation above about 27%;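 note: cells stimulated with NPY near EC25 plus isoproterenol at EC100; 0% = vehicle plus submaximal agonist and 100% = vehicle plus saturating agonist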
Target sequence (P49146 whole entry, looked up): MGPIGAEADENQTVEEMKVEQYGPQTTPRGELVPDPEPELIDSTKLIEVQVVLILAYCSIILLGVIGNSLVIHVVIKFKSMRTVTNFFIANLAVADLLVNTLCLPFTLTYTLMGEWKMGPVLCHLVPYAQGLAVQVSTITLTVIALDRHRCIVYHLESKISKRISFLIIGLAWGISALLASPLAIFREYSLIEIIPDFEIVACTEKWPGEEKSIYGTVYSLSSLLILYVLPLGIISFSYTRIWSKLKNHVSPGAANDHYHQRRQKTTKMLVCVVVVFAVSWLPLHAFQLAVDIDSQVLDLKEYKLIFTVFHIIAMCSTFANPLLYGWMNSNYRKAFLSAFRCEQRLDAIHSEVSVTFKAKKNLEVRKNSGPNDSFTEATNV
NPY-Y1 PAM-ag – potentiators or agonists of human neuropeptide Y receptor Y1 | 220,000 compounds, 0.37% hits | NPY-Y1 expressing cells, potentiator/agonist activation | P25929 | activation, % at 3.6 µM; in the data active = activation above about 33%, passing the limit was not always enough;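 note: cells stimulated with NPY at EC10 then isoproterenol at EC100; 0% = low agonist plus stimulus and 100% = saturating agonist plus stimulus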
NPY Y1 blocker – antagonists of human neuropeptide Y receptor Y1; P25929; HEK293-CNG Y1 cells, membrane potential fluorescence; NPY at EC95, then isoproterenol; inhibition, % at 3.6 µM; 200,000 compounds, 1% hits; AID 1040;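 active = inhibition above the campaign mean inhibition of all tested compounds plus 3 SD, cut at about 20% in these data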;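 note: 0% = DMSO wells given NPY plus isoproterenol and 100% = isoproterenol alone without NPY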
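Benchmarks – high control isoproterenol alone, low control NPY with isoproterenol · Material – HEK293 Y1/CNG channel cell line · Times – dye 3 h, compound 60 min room temperature, stimulation 45 min · Probe or stimulus – NPY (25 nM), isoproterenol (1 µM), Ro 20-1724 (25 µM) · Evaluation – % inhibition of NPY effect · Signal – fluorescence, membrane potential probe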
NPY Y2 blocker – blocks the human neuropeptide Y Y2 receptor; AID 793; NPY-Y2 expressing cells, antagonist mode; inhibition, % at 2.7 µM; 140,000 compounds, 0.99% hits; in the data active = inhibition above about 17%;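 note: 0% = vehicle with agonist challenge and 100% = reference antagonist with challenge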
The depositor's hits bear a star; / = no result given.

SMILES	NPY-Y2 PAM-ag	NPY-Y1 PAM-ag	NPY Y1 blocker	NPY Y2 blocker
CC(=O)NC(NC(=S)Nc1ccc(S(N)(=O)=O)cc1)C(Cl)(Cl)Cl (stereo not given)	-5	-2	/	/
COC(=O)c1cc2c(ccn2-c2ccc(F)cc2)n1CC(=O)N1CCN(C(=O)c2ccco2)CC1	3	-15	-1	4
O=C(NCc1ccc2c(c1)OCO2)c1cc([N+](=O)[O-])ccc1N1CCCCC1	-1	-21	25*	23*
CCOC(=O)c1c(C)n(C)c2ccc(O)c(CN(CC)CC)c12	60*	70*	-5	15
CCOC(=O)C1CCN(C(=O)CCS(=O)(=O)c2ccc3c(c2)CCN3C(=O)CC)CC1	15	26	-1	/
CCOC(=O)Cc1csc(SCC(=O)Nc2cccc(Cl)c2)n1	-5	-8	2	5
CC(C)CC(=O)NNC(=O)C(C)C	-3	19	0	0
CCOc1ccc(NC(=O)CCCc2cc(-c3ccc(OCC)cc3)on2)cc1	-27	7	0	0
Cc1ccccc1C(=O)c1c[nH]c(C(N)=O)c1	27	111*	-1	-2
O=C1CC(=C(c2ccccc2)c2ccccc2)C(=O)N1CCCN1CCN(c2cccc(Cl)c2)CC1	62*	75*	-1	1
c1ccc(Nc2nc(-c3ccncc3)cs2)cc1	44*	58*	-17	-11
Cc1ccc(C(C)C)c(OCC(O)CN2CC(C)OC(C)C2)c1 (stereo not given)	92*	93*	-10	4
CC(CC(=O)O)Nc1ccccc1O (stereo not given)	12	5	-3	/
O=C(c1ccccn1)N(Cc1ccco1)C1(C(=O)NC2CCCC2)CCCCC1	-7	0	34*	53*
O=C(Cc1ccc(Br)cc1)Nc1ncc([N+](=O)[O-])s1	62*	50*	/	/
COc1ccc(NC(=O)C2=C(C)C(=O)OC23CCC(C)CC3)cc1Cl (stereo not given)	58*	48*	-6	-1
COc1cccc(N2CCN(c3ncnc4c3[nH]c3ccccc34)CC2C)c1 (stereo not given)	2	28	6	11
CC(=O)NC1=NN(C(C)=O)C(c2ccco2)S1 (stereo not given)	-8	-5	/	/
O=S(=O)(c1cccc2cccnc12)N(CCO)CCO	6	36*	1	0
CCCCC(O)(CCCC)C(=O)NN(C(=O)c1cccnc1Cl)c1ccccc1	-30	0	/	/
O=C1C(NS(=O)(=O)c2ccccc2)=C(N2CCN(c3ccc(F)cc3)CC2)C(=O)c2ccccc21	87*	89*	/	/
O=C(c1cnccn1)N(Cc1cccs1)C1(C(=O)NC2CCCCC2)CCCCC1	-19	-38	38*	21*
Cc1ccc(-c2cc(C(F)F)n3ncc(C(=O)N4CCN5CCCC5C4)c3n2)cc1 (stereo not given)	-39	-76	21*	19*
CCCC(c1nnnn1Cc1ccc(F)cc1)N1CCN(C2CCCCC2)CC1 (stereo not given)	-6	-17	23*	31*
NNC(=S)Nc1cccc(-c2n[nH]c(=S)o2)c1	-21	-14	/	/
SMILES	NPY-Y2 PAM-ag	NPY-Y1 PAM-ag	NPY Y1 blocker	NPY Y2 blocker
Cc1ccc(C)c(CSc2nnc(-c3cccs3)n2Cc2ccco2)c1	-4	3	53*	24*
CSc1nc(C)c(C(=O)C[n+]2ccccc2)cc1C#N	-12	1	/	/
CCN(CC)c1ccc(CNc2nc3ccccc3n2CCN2CCCCC2)cc1	44*	45*	14	/
CCCCOn1c(C)c(C(=O)OCC)c2c3nonc3ccc21	-45	-67	67*	23*
Cc1ccc(-c2[nH]nc(N)c2N=Nc2ccccc2C)cc1	-1	-7	-3	-3
CCc1nc2sccc2c(=O)[nH]1	-21	13	-6	/
Cc1cc(C)nc(SC(C)CNS(=O)(=O)c2ccccc2)n1 (stereo not given)	-7	-14	0	/
CCC(CC)C1C(C#N)=C(N)Oc2n[nH]c(-c3ccccc3)c21 (stereo not given)	38*	49*	-16	0
c1ccc(Cc2nnc3sc(-c4ccccn4)nn23)cc1	-3	-25	5	7
CCc1ccc(OCC(=O)Nc2ccc(-c3cc4ccccc4oc3=O)c(OC)c2)cc1	-2	26	-3	5
O=C(C1CCN(CC2CC=CCC2)CC1)N(CCc1ccccc1)Cc1ccccc1 (stereo not given)	-15	-42	24*	18*
CCC(C)(C)NC(=O)C(c1ccccc1F)N(Cc1ccco1)C(=O)Cn1nnc2ccccc21 (stereo not given)	-121	-135	96*	73*
CC(Sc1nc(N)c2c3c(sc2n1)CSC(C)(C)C3)C(=O)Nc1ccccc1 (stereo not given)	-16	-12	22*	53*
N#Cc1c(Nc2cccc(F)c2)sc2c(O)cc(=O)[nH]c12	-16	-5	5	/
CCOC(=O)CSc1nc2c(sc(=S)n2Cc2ccco2)c(=O)n1-c1ccccc1	-38	-50	60*	36*
CC(CCc1ccccc1)NC(=O)CNC(=S)N(Cc1cccs1)C1CCCC1 (stereo not given)	8	21	1	/
CCCC(=O)Nc1nnc(SCC(=O)N2CCN(c3ccccc3)CC2)s1	7	-4	/	/
COc1ccc(CNc2nc(SCC(=O)NCc3ccco3)nc3ccccc23)cc1	-30	-72	30*	50*
COc1ccc(-c2nc(C#N)c(NCc3ccc(C)cc3)o2)cc1OC	-7	-39	14	27*
CC(=O)NC1=NN(C(C)=O)C2(S1)C(=O)N(CC(C)C)c1ccc(C)cc12 (stereo not given)	-10	14	/	/
c1ccc(CN2c3ccccc3-c3nc4ccccc4n3C2c2ccccn2)cc1 (stereo not given)	-9	-17	37*	19*
COc1cccc(N2C(C(C)=O)=NN(c3ccccc3)C2c2ccc(N3CCOCC3)cc2)c1 (stereo not given)	9	-2	0	2
CCN(CCN(C)C)C(=O)c1ccc2c(c1NCCO)C(=O)c1ccccc1C2=O	40*	47*	-11	/
COc1ccccc1NC(=O)CSc1nc2ccccc2cc1Cc1ccccc1	-8	-70	26*	21*
CCOC(=O)c1sc(NC(=S)NC(=O)c2ccco2)nc1C	11	10	2	2
SMILES	NPY-Y2 PAM-ag	NPY-Y1 PAM-ag	NPY Y1 blocker	NPY Y2 blocker
O=C(CSCc1ccc(Cl)cc1)NCc1ccccn1	8	8	1	2
CS(=O)(=O)CCC(C(=O)OCc1ccc(Cl)cc1)N1C(=O)c2ccccc2C1=O (stereo not given)	5	8	6	0
Cc1ccccc1-c1nnn(CC(=O)Nc2ccc3c(c2)OCCO3)n1	-35	-25	8	/
COc1ccc(C(=O)CSc2nc3[nH]ncc3c(=O)[nH]2)cc1	-4	-23	1	/
C[C@@H]1C=C[C@](Cc2ccccc2)(C(=O)NCCc2c[nH]c3ccccc23)N1C(=O)c1ccccc1	0	-30	35*	19*
Cc1ccc(CS(=O)(=O)c2ccc(C(=O)N3CCN(c4ccccn4)CC3)cc2[N+](=O)[O-])cc1	8	-9	20*	/
O=C(CN1CCN(Cc2ccccc2)CC1)N/N=C/c1ccc(Br)s1	-11	9	/	/
CC(C)NCC(O)c1ccc(NS(C)(=O)=O)cc1 (stereo not given)	78	96*	-15	/

High-throughput results deposited in PubChem by The Scripps Research Institute Molecular Screening Center.
